From ChEMBL document CHEMBL3244302, “Potential long-acting anticonvulsants. 1; Synthesis and activity of succinimides containing an alkylating group at the 2 position” (J Med Chem, 1977)
Activity calls are given as the source filed them.

Legend:
[1] = system: Mus musculus; experiment: Anticonvulsant activity in mouse assessed as protection against maximal electroshock-induced hindlimb tonic extensor component of seizure at 300 mg/kg, ip after 4 hrs by MES test; type: functional, organism-based; parameters: dose 300 mg/kg
Procedure, shortened: (§1)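 Mice were dosed ip at 30, 100 or 300 mg/kg in 0.9% NaCl or 30% PEG 400 (0.01 ml/g), with four animals per dose. One mouse per dose got MES at 30 min and another at 4 h. Stimulus: 60-Hz AC, 50 mA, 0.2 s, corneal electrodes. Protection was abolition of hindlimb tonic extension; the lowest active dose was scored.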

[2] = system: Mus musculus; experiment: Neurotoxicity in ip dosed mouse assessed as CNS depression; type: toxicity, organism-based, Central nervous system; settings: in vivo
[3] = system: Mus musculus; experiment: Anticonvulsant activity in mouse assessed as protection against maximal electroshock-induced hindlimb tonic extensor component of seizure at 300 mg/kg, ip after 30 mins by MES test; type: functional, organism-based; parameters: dose 300 mg/kg; procedure, shortened: as §1
[4] = system: Mus musculus; experiment: Anticonvulsant activity in mouse assessed as protection against metrazole-induced seizures at 30 mg/kg, ip after 30 mins by subcutaneous pentylenetetrazole seizure threshold test; type: functional, organism-based; parameters: dose 30 mg/kg
Procedure, shortened: (§2)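 Screen in mice given 30, 100 or 300 mg/kg ip in 0.9% NaCl or 30% PEG 400 (0.01 ml/g), four animals per dose. Subcutaneous metrazole challenge was given to one mouse per dose at 30 min and to another at 4 h. Activity was scored as the lowest active dose.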

[5] = system: Mus musculus; experiment: Anticonvulsant activity in ip dosed mouse assessed as protection against metrazole-induced seizures after 0.5 hrs by subcutaneous pentylenetetrazole seizure threshold test; type: functional
Procedure, shortened: (§3)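 Against subcutaneous metrazole in ip-dosed mice (0.9% NaCl or 30% PEG 400 vehicle), ED50 was taken at 30 min or at the time of peak effect (0.5 h or 2 h, as the line states). ED50 and confidence limits were derived by Litchfield–Wilcoxon.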

[6] = Neurotoxicity in ip dosed mouse by rotarod test; type: toxicity, organism-based; settings: in vivo
[7] = system: Mus musculus; experiment: Anticonvulsant activity against metrazole-induced seizures in ip dosed mouse assessed as duration of action by subcutaneous pentylenetetrazole seizure threshold test; type: functional; procedure, shortened: as §2
[8] = system: Mus musculus; experiment: Anticonvulsant activity in mouse assessed as protection against metrazole-induced seizures at 30 mg/kg, ip after 4 hrs by subcutaneous pentylenetetrazole seizure threshold test; type: functional, organism-based; parameters: dose 30 mg/kg; procedure, shortened: as §2
[9] = system: Mus musculus; experiment: Anticonvulsant activity in mouse assessed as protection against metrazole-induced seizures at 300 mg/kg, ip after 30 mins by subcutaneous pentylenetetrazole seizure threshold test; type: functional, organism-based; parameters: dose 300 mg/kg; procedure, shortened: as §2
[10] = system: Mus musculus; experiment: Anticonvulsant activity in mouse assessed as protection against metrazole-induced seizures at 300 mg/kg, ip after 4 hrs by subcutaneous pentylenetetrazole seizure threshold test; type: functional, organism-based; parameters: dose 300 mg/kg; procedure, shortened: as §2
[11] = system: Mus musculus; experiment: Anticonvulsant activity in mouse assessed as protection against maximal electroshock-induced hindlimb tonic extensor component of seizure at 100 mg/kg, ip after 4 hrs by MES test; type: functional, organism-based; parameters: dose 100 mg/kg; procedure, shortened: as §1
[12] = system: Mus musculus; experiment: Anticonvulsant activity in ip dosed mouse assessed as protection against metrazole-induced seizures by subcutaneous pentylenetetrazole seizure threshold test; type: functional; procedure, shortened: as §3
[13] = system: Mus musculus; experiment: Anticonvulsant activity in ip dosed mouse assessed as protection against maximal electroshock-induced hindlimb tonic extensor component of seizure by MES test; type: functional
Procedure, shortened: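 Mice dosed ip at 30, 100 and 300 mg/kg, compound in 0.9% NaCl or 30% PEG 400 (0.01 ml/g); four animals per dose, one tested at 30 min and one at 4 h. Seizure induced by 60-Hz corneal current, 50 mA, 0.2 s; protection = abolition of hindlimb tonic extension. ED50 with confidence limits by Litchfield–Wilcoxon.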

[14] = system: Mus musculus; experiment: Anticonvulsant activity in mouse assessed as protection against metrazole-induced seizures at 100 mg/kg, ip after 4 hrs by subcutaneous pentylenetetrazole seizure threshold test; type: functional, organism-based; parameters: dose 100 mg/kg; procedure, shortened: as §2
[15] = system: Mus musculus; experiment: Anticonvulsant activity in mouse assessed as protection against maximal electroshock-induced hindlimb tonic extensor component of seizure at 100 mg/kg, ip after 30 mins by MES test; type: functional, organism-based; parameters: dose 100 mg/kg; procedure, shortened: as §1
[16] = system: Mus musculus; experiment: Anticonvulsant activity in mouse assessed as protection against maximal electroshock-induced hindlimb tonic extensor component of seizure at 30 mg/kg, ip after 4 hrs by MES test; type: functional, organism-based; parameters: dose 30 mg/kg; procedure, shortened: as §1
[17] = system: Mus musculus; experiment: Anticonvulsant activity in ip dosed mouse assessed as protection against metrazole-induced seizures after 2 hrs by subcutaneous pentylenetetrazole seizure threshold test; type: functional; procedure, shortened: as §3
[18] = system: Mus musculus; experiment: Anticonvulsant activity against maximal electroshock-induced hindlimb tonic extensor component of seizure in ip dosed mouse assessed as duration of action by MES test; type: functional; procedure, shortened: as §1
[19] = system: Mus musculus; experiment: Anticonvulsant activity in ip dosed mouse assessed as protection against maximal electroshock-induced hindlimb tonic extensor component of seizure after 2 hrs by MES test; type: functional
Procedure, shortened: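 MES ED50 in ip-dosed mice (0.9% NaCl or 30% PEG 400 vehicle) was read at the time of peak effect (2 h). Stimulus: 60-Hz AC, 50 mA, 0.2 s via corneal electrodes, with abolition of hindlimb tonic extension as the end point. ED50 and confidence limits were derived by Litchfield–Wilcoxon.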

For `CN1C(=O)CC(c2ccc(NC(=O)CBr)cc2)C1=O` (stereo not given), the Activity [1] was “inactive”, the Activity [2] was “Toxic” and the Activity [3] was “inactive”. The Activity [4] was “Active”, the ED50 [5] was 35 mg/kg and the TD50 [6] was 54 mg/kg. The Time [7] was 3.5 h and the Activity [8] was “Active”.
With `CN1C(=O)CC(c2ccc(NC(=O)CCl)cc2)C1=O` (stereo not given) the Activity [1] was “inactive”, the Activity [3] was “inactive” and the Activity [9] was “inactive”. The Activity [10] was “inactive”.
In the case of `CN1C(=O)CC(C(=O)c2ccc(NC(=O)CBr)cc2)(c2ccccc2)C1=O` (stereo not given), the Activity [1] was “inactive”, the Activity [3] was “inactive” and the Activity [9] was “inactive”. The Activity [10] was “inactive”.
In the case of `CN1C(=O)CC(c2ccc(NC(=O)CI)cc2)C1=O` (stereo not given), the Activity [2] was “Toxic”, the Activity [3] was “inactive” and the Activity [4] was “Active”. The Activity [10] was “inactive” and the Activity [11] was “Active”.
In the case of `CN1C(=O)CC(C(=O)CBr)(c2ccccc2)C1=O` (stereo not given), the Activity [1] was “inactive”, the Activity [3] was “inactive” and the Activity [4] was “Active”. For the same molecule, the Activity [10] was “inactive”.
For `CN1C(=O)CC(c2ccc(NC(=O)/C=C\C(=O)O)cc2)C1=O` (stereo not given), the Activity [1] was “inactive”, the Activity [3] was “inactive” and the Activity [9] was “inactive”. For the same molecule, the Activity [10] was “inactive”.
For `CN1C(=O)CC(C)(c2ccccc2)C1=O` (stereo not given) [METHSUXIMIDE], the Activity [1] was “Active”, the ED50 [12] was 35 mg/kg and the Activity [3] was “Active”. For the same molecule, the Activity [4] was “Active”, the ED50 [13] was 76 mg/kg and the Activity [10] was “inactive”. It also gave a TD50 [6] of 188 mg/kg.
In the case of `CN1C(=O)CC(CCCN2C(=O)C=CC2=O)(c2ccccc2)C1=O` (stereo not given), the Activity [1] was “inactive”, the Activity [14] was “Active” and the Activity [2] was “Toxic”. The Activity [3] was “inactive” and the Activity [9] was “inactive”.
In the case of `CN1C(=O)CC(c2ccccc2)C1=O` (stereo not given) [PHENSUXIMIDE], the Activity [1] was “Active”, the ED50 [12] was 50 mg/kg and the Activity [4] was “Active”. The Activity [15] was “Active”, the TD50 [6] was 232 mg/kg and the Activity [8] was “Active”.
With `CN1C(=O)CC(CCN2C(=O)C=CC2=O)(c2ccccc2)C1=O` (stereo not given) the Activity [2] was “Toxic”, the Activity [3] was “inactive” and the Activity [4] was “Active”. The Activity [16] was “Active”, the Time [7] was 3.5 h and the Activity [8] was “Active”.
For `CN1C(=O)CC(C(=O)c2ccc(NC(=O)/C=C\C(=O)O)cc2)(c2ccccc2)C1=O` (stereo not given), the Activity [1] was “inactive”, the Activity [3] was “inactive” and the Activity [9] was “inactive”. The Activity [10] was “inactive”.
With `CN1C(=O)CC(C(=O)CCl)(c2ccccc2)C1=O` (stereo not given) the Activity [1] was “Active”, the Activity [3] was “Active” and the ED50 [17] was 100 mg/kg. For the same molecule, the Activity [4] was “Active”, the Time [18] was 3.5 h and the Activity [10] was “inactive”. The ED50 [19] was 225 mg/kg.
With `CN1C(=O)CC(CCNC(=O)/C=C\C(=O)O)(c2ccccc2)C1=O` (stereo not given) the Activity [1] was “inactive”, the Activity [3] was “inactive” and the Activity [9] was “inactive”. For the same molecule, the Activity [10] was “inactive”.
In the case of `CN1C(=O)CC(c2ccc(N3C(=O)C=CC3=O)cc2)C1=O` (stereo not given), the Activity [1] was “inactive”, the Activity [2] was “Toxic” and the Activity [3] was “inactive”. For the same molecule, the Activity [4] was “Active” and the Activity [10] was “inactive”.
For `CN1C(=O)CC(C(=O)c2ccc(N3C(=O)C=CC3=O)cc2)(c2ccccc2)C1=O` (stereo not given), the Activity [1] was “inactive”, the Activity [3] was “inactive” and the Activity [9] was “inactive”. For the same molecule, the Activity [10] was “inactive”.
With `CN1C(=O)CC(CCCNC(=O)/C=C\C(=O)O)(c2ccccc2)C1=O` (stereo not given) the Activity [1] was “inactive”, the Activity [3] was “inactive” and the Activity [9] was “inactive”. The Activity [10] was “inactive”.
For `CN1C(=O)CC(CCCNC(=O)CCl)(c2ccccc2)C1=O` (stereo not given), the Activity [1] was “inactive”, the Activity [3] was “inactive” and the Activity [9] was “inactive”. The Activity [10] was “inactive”.
With `CCC1(C)CC(=O)NC1=O` (stereo not given) [ETHOSUXIMIDE] the Activity [1] was “inactive”, the ED50 [12] was 130 mg/kg and the Activity [3] was “inactive”. For the same molecule, the Activity [9] was “Active”, the ED50 [13] was greater than 1000 mg/kg and the Activity [10] was “inactive”.
In the case of `CN1C(=O)CC(CCNC(=O)CCl)(c2ccccc2)C1=O` (stereo not given), the Activity [1] was “inactive”, the Activity [3] was “inactive” and the Activity [9] was “inactive”. The Activity [10] was “inactive”.
